ChEMBL document CHEMBL3045304, “Sesquiterpene lactones with potential use as natural herbicide models. 2. guaianolides” (2000)
Calls of active or inactive are those of the source. No cut-off for these calls is given here.

Key:
Triticum aestivum [1] = test: Stimulation of root length of Triticum aestivum cv. Cortex (wheat) at 0.1 mM or 1 mM after 5 days relative to untreated control; type: functional
Method in brief: (§1)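 Wheat: 10 seeds per dish on filter paper with 5 mL test solution, 5 days in the dark at 25 °C, 10 replicates per concentration. Stock test solutions were 10^-3 or 10^-4 M in 10 mM MES, with lower levels made by dilution, all at pH 6.0. Parallel controls were run. Output is % difference from control.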

Triticum aestivum [2] = test: Inhibition of germination of Triticum aestivum cv. Cortex (wheat) at 0.1 mM or 1 mM after 5 days relative to untreated control; type: functional; method in brief: as §1
Solanum lycopersicum [3] = test: Inhibition of root length of Solanum lycopersicum cv. Tres Cantos (tomato) at 0.1 mM or 1 mM after 5 days relative to untreated control; type: functional
Method in brief: (§2)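 Lettuce and tomato seeds, 25 per dish on filter paper, received 5 mL test solution. Incubation was 5 days in the dark at 25 °C, with four replicates per concentration. Solutions were made at 10^-3 or 10^-4 M in 10 mM MES, diluted serially, and adjusted to pH 6.0. Parallel controls were run. Results are % difference from control.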

Lactuca sativa [4] = test: Inhibition of root length of Lactuca sativa cv. Roman (lettuce) at 0.1 mM or 1 mM after 5 days relative to untreated control; type: functional; method in brief: as §2
Solanum lycopersicum [5] = test: Stimulation of root length of Solanum lycopersicum cv. Tres Cantos (tomato) at 0.1 mM or 1 mM after 5 days relative to untreated control; type: functional; method in brief: as §2
Triticum aestivum [6] = test: Stimulation of hypocotyl length of Triticum aestivum cv. Cortex (wheat) at 0.1 mM or 1 mM after 5 days relative to untreated control; type: functional; method in brief: as §1
Solanum lycopersicum [7] = test: Stimulation of germination of Solanum lycopersicum cv. Tres Cantos (tomato) at 0.1 mM or 1 mM after 5 days relative to untreated control; type: functional; method in brief: as §2
Triticum aestivum [8] = test: Stimulation of germination of Triticum aestivum cv. Cortex (wheat) at 0.1 mM or 1 mM after 5 days relative to untreated control; type: functional; method in brief: as §1
Allium cepa [9] = test: Inhibition of root length of Allium cepa cv. Valenciana (onion) at 0.1 mM or 1 mM after 5 days relative to untreated control; type: functional
Allium cepa [10] = test: Stimulation of hypocotyl length of Allium cepa cv. Valenciana (onion) at 0.1 mM or 1 mM after 5 days relative to untreated control; type: functional
Lepidium sativum [11] = test: Inhibition of germination of Lepidium sativum at 0.1 mM or 1 mM after 5 days relative to untreated control; type: functional
Triticum aestivum [12] = test: Inhibition of root length of Triticum aestivum cv. Cortex (wheat) at 0.1 mM or 1 mM after 5 days relative to untreated control; type: functional; method in brief: as §1
Lepidium sativum [13] = test: Inhibition of hypocotyl length of Lepidium sativum at 0.1 mM or 1 mM after 4 days relative to untreated control
Solanum lycopersicum [14] = test: Stimulation of hypocotyl length of Solanum lycopersicum cv. Tres Cantos (tomato) at 0.1 mM or 1 mM after 5 days relative to untreated control; type: functional; method in brief: as §2
Allium cepa [15] = test: Stimulation of root length of Allium cepa cv. Valenciana (onion) at 0.1 mM or 1 mM after 5 days relative to untreated control; type: functional
Lactuca sativa [16] = test: Inhibition of germination of Lactuca sativa cv. Roman (lettuce) at 0.1 mM or 1 mM after 5 days relative to untreated control; type: functional; method in brief: as §2
Lepidium sativum [17] = test: Stimulation of hypocotyl length of Lepidium sativum at 0.1 mM or 1 mM after 5 days relative to untreated control; type: functional
Lactuca sativa [18] = test: Stimulation of hypocotyl length of Lactuca sativa cv. Roman (lettuce) at 0.1 mM or 1 mM after 5 days relative to untreated control; type: functional; method in brief: as §2
Allium cepa [19] = test: Inhibition of germination of Allium cepa cv. Valenciana (onion) at 0.1 mM or 1 mM after 5 days relative to untreated control; type: functional
Lepidium sativum [20] = test: Inhibition of germination of Lepidium sativum at 0.1 mM or 1 mM after 4 days relative to untreated control; parameters: scale not given: the % may be the effect or the level left
Lactuca sativa [21] = test: Stimulation of root length of Lactuca sativa cv. Roman (lettuce) at 0.1 mM or 1 mM after 5 days relative to untreated control; type: functional; method in brief: as §2
Lepidium sativum [22] = test: Stimulation of root length of Lepidium sativum at 0.1 mM or 1 mM after 5 days relative to untreated control; type: functional
Allium cepa [23] = test: Stimulation of germination of Allium cepa cv. Valenciana (onion) at 0.1 mM or 1 mM after 5 days relative to untreated control; type: functional
Allium cepa [24] = test: Inhibition of hypocotyl length of Allium cepa cv. Valenciana (onion) at 0.1 mM or 1 mM after 5 days relative to untreated control; type: functional
Lepidium sativum [25] = test: Inhibition of root length of Lepidium sativum at 0.1 mM or 1 mM after 4 days relative to untreated control
Solanum lycopersicum [26] = test: Inhibition of hypocotyl length of Solanum lycopersicum cv. Tres Cantos (tomato) at 0.1 mM or 1 mM after 5 days relative to untreated control; type: functional; method in brief: as §2
Triticum aestivum [27] = test: Inhibition of hypocotyl length of Triticum aestivum cv. Cortex (wheat) at 0.1 mM or 1 mM after 5 days relative to untreated control; type: functional; method in brief: as §1
Lactuca sativa [28] = test: Inhibition of hypocotyl length of Lactuca sativa cv. Roman (lettuce) at 0.1 mM or 1 mM after 5 days relative to untreated control; type: functional; method in brief: as §2
Lactuca sativa [29] = test: Stimulation of germination of Lactuca sativa cv. Roman (lettuce) at 0.1 mM or 1 mM after 5 days relative to untreated control; type: functional; method in brief: as §2
Solanum lycopersicum [30] = test: Inhibition of germination of Solanum lycopersicum cv. Tres Cantos (tomato) at 0.1 mM or 1 mM after 5 days relative to untreated control; type: functional; method in brief: as §2
Allium cepa [31] = test: Stimulation of root length of Allium cepa cv. Valenciana (onion) at 0.1 mM or 1 mM after 7 days relative to untreated control
Allium cepa [32] = test: Stimulation of hypocotyl length of Allium cepa cv. Valenciana (onion) at 0.1 mM or 1 mM after 7 days relative to untreated control
Allium cepa [33] = test: Inhibition of hypocotyl length of Allium cepa cv. Valenciana (onion) at 0.1 mM or 1 mM after 7 days relative to untreated control
Allium cepa [34] = test: Stimulation of germination of Allium cepa cv. Valenciana (onion) at 0.1 mM or 1 mM after 7 days relative to untreated control

Row | SMILES | Activity (Triticum aestivum [1]) | inhibition (Triticum aestivum [2]) | inhibition (INH) (Solanum lycopersicum [3]) | inhibition (INH) (Lactuca sativa [4]) | Activity (Solanum lycopersicum [5]) | Activity (Triticum aestivum [6]) | Activity (Solanum lycopersicum [7]) | Activity (Triticum aestivum [8]) | inhibition (INH) (Lepidium sativum [11]) | Activity (Solanum lycopersicum [14]) | Activity (Lepidium sativum [17]) | Activity (Lactuca sativa [18]) | inhibition (Allium cepa [19]) | Activity (Lepidium sativum [20]) | Activity (Lactuca sativa [21]) | Activity (Lepidium sativum [22]) | inhibition (INH) (Lepidium sativum [25]) | inhibition (INH) (Triticum aestivum [27]) | Activity (Lactuca sativa [29]) | inhibition (Solanum lycopersicum [30]) | further results
1 | C=C1C(=O)O[C@H]2[C@H]1CCC(=C)[C@@H]1C[C@@H](O)C(=C)[C@@]12O [5ALPHA-HYDROXYISOZALUZANIN C] | >40% | inactive | >40% | <20% | >40% | 20% | inactive | inactive | >40% | >40% | >40% | 20% | inactive | >40% | <20% | >40% | >40% | 20% | 20% | inactive | inhibition (INH) (Allium cepa [9]): >40%; Activity (Allium cepa [10]): >40%; inhibition (INH) (Triticum aestivum [12]): >40%; inhibition (INH) (Lepidium sativum [13]): >40%; Activity (Allium cepa [15]): >40%; inhibition (INH) (Lactuca sativa [16]): 20%; Activity (Allium cepa [23]): inactive; inhibition (INH) (Allium cepa [24]): >40%; inhibition (INH) (Solanum lycopersicum [26]): >40%; inhibition (INH) (Lactuca sativa [28]): 20%
2 | C=C1C(=O)O[C@H]2[C@H]1CCC(=C)[C@@H]1CCC(=C)[C@@]12O | inactive | inactive | <20% | 20% | <20% | <20% | inactive | inactive | <20% | inactive | >=20% | inactive | inactive | <20% | 20% | >=20% | >=20% | <20% | inactive | inactive | inhibition (INH) (Allium cepa [9]): 20%; Activity (Allium cepa [10]): <20%; inhibition (Triticum aestivum [12]): inactive; inhibition (INH) (Lepidium sativum [13]): >=20%; Activity (Allium cepa [15]): 20%; inhibition (Lactuca sativa [16]): inactive; Activity (Allium cepa [23]): inactive; inhibition (INH) (Allium cepa [24]): <20%; inhibition (Solanum lycopersicum [26]): inactive; inhibition (Lactuca sativa [28]): inactive
3 | C=C1[C@@H]2[C@H]3OC(=O)C(=C)[C@@H]3CCC(=C)[C@@H]2C[C@@H]1O [ZALUZANIN C] | 20% | – | <20% | 20% | <20% | 20% | inactive | <20% | <20% | inactive | inactive | 20% | inactive | <20% | 20% | <20% | <20% | 20% | inactive | inactive | inhibition (INH) (Triticum aestivum [2]): <20%; inhibition (Allium cepa [9]): inactive; inhibition (INH) (Triticum aestivum [12]): 20%; inhibition (Lepidium sativum [13]): inactive; inhibition (Lactuca sativa [16]): inactive; Activity (Allium cepa [31]): inactive; Activity (Allium cepa [32]): inactive; inhibition (Allium cepa [33]): inactive; Activity (Allium cepa [34]): inactive; inhibition (Solanum lycopersicum [26]): inactive; inhibition (INH) (Lactuca sativa [28]): 20%
